Active and inactive are the calls of the source. No cut-off for these calls is given here.
What was measured:
[1] = biological target: Serine/threonine-protein kinase B-raf (Homo sapiens, UniProt P15056, V600E); assay: Binding affinity to DNA-tagged BRAF (unknown origin) V600E mutant by KINOMEscan assay
[2] = biological target: T1, Serine/threonine-protein kinase B-raf (Homo sapiens, UniProt P15056); assay: Binding affinity to DNA-tagged BRAF (unknown origin) by KINOMEscan assay
[3] = system: Protein cereblon/Serine/threonine-protein kinase B-raf (Homo sapiens), P15056+Q96SW2 [V600E]; assay: Protac activity at CRBN/BRAF V600E mutant in human A375 cells assessed as induction of BRAF V600E mutant degradation at 1 to 1000 nM incubated for 16 hrs by immunoblotting; format: cell-based
Summary of the method: (§1)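 A375 cells (BRAF-V600E, DMEM with 10% FBS, 37 °C, 5% CO2) were exposed to DMSO or a serial dilution of degrader for 16 h. Cells were lysed in cold RIPA with protease and phosphatase inhibitors, protein was measured by BCA, and samples were run on SDS-PAGE. Blots were probed for BRAF, p-ERK1/2 and α-tubulin, detected by ECL, and bands were quantitated.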

A-375 [4] = assay: Cytotoxicity in human A375 cells assessed as reduction in cell viability by Cell-titer-Lumi assay; format: functional, cell-based
Summary of the method: (§2)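 Cells grown in DMEM with 10% FBS at 37 °C, 5% CO2. Seeded at 2000 cells/well, then treated across a 12-point serial dilution. Viability read after three days by CellTiter-Lumi luminescence. IC50 obtained by nonlinear least-squares regression of dose-response curves. Lines STR-authenticated and mycoplasma-free.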

HT-29 = assay: Cytotoxicity in human HT-29 cells assessed as reduction in cell viability by Cell-titer-Lumi assay; format: functional, cell-based; summary of the method: as §2
HaCaT = assay: Cytotoxicity in human HaCaT cells assessed as reduction in cell viability at 10 nM to 10 uM by Cell-titer-Lumi assay; format: cell-based; summary of the method: as §2
WI-38 = assay: Cytotoxicity in human WI38 cells assessed as reduction in cell viability at 10 nM to 10 uM by Cell-titer-Lumi assay; format: cell-based; conditions: wi-38, 10 nM to 10 uM; summary of the method: as §2
IMR-90 = assay: Cytotoxicity in human IMR90 cells assessed as reduction in cell viability at 10 nM to 10 uM by Cell-titer-Lumi assay; format: cell-based; conditions: imr-90, 10 nM to 10 uM; summary of the method: as §2
[5] = system: Serine/threonine-protein kinase B-raf (Homo sapiens), P15056 [V600E]; assay: Potency index, ratio of Kd for vemurafenib to Kd of test compound for binding affinity to DNA-tagged BRAF (unknown origin) V600E mutant by KINOMEscan assay
Sequence of Serine/threonine-protein kinase B-raf (Homo sapiens), P15056 [V600E] (P15056 whole entry V600E): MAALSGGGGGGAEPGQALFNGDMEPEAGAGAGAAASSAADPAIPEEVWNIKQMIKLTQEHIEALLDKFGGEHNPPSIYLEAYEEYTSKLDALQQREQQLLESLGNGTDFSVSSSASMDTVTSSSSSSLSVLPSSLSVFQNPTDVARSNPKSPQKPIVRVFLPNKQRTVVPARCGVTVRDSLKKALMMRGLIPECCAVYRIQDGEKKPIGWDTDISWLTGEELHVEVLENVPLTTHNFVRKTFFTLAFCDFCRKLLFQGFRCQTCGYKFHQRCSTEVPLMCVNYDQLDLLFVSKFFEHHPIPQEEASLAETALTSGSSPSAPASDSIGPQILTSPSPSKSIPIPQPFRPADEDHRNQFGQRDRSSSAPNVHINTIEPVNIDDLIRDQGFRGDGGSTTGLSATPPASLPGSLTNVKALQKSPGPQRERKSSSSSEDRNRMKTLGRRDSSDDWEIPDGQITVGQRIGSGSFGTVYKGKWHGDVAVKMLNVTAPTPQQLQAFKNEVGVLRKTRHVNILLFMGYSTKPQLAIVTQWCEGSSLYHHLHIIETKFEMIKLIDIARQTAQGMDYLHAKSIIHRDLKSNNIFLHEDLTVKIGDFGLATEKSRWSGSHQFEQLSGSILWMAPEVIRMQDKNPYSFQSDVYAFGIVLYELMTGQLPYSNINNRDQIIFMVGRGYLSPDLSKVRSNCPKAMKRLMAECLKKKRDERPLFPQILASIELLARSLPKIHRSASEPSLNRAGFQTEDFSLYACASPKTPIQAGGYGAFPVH

[6] = biological target: T1, Serine/threonine-protein kinase B-raf; assay: Potency index, ratio of Kd for vemurafenib to Kd of test compound for binding affinity to DNA-tagged BRAF (unknown origin) by KINOMEscan assay
[7] = system: Protein cereblon/Serine/threonine-protein kinase B-raf (Homo sapiens), P15056+Q96SW2 [V600E]; assay: Protac activity at CRBN/BRAF V600E mutant in human A375 cells assessed as reduction in BRAF V600E mutant-mediated ERK phosphorylation at 1 to 1000 nM incubated for 16 hrs by immunoblotting; format: cell-based; summary of the method: as §1
[8] = biological target: T2, Protein cereblon/Serine/threonine-protein kinase B-raf (Homo sapiens) (UniProt P15056+Q96SW2); assay: Protac activity at CRBN/BRAF in human A549 cells assessed as induction of BRAF degradation at 1 to 1000 nM incubated for 16 hrs by immunoblotting; format: cell-based
T2 sequence (P15056 whole entry, looked up): as the sequence (P15056 whole entry V600E) above, with E600V counted along it
T2 sequence (Q96SW2 whole entry, looked up): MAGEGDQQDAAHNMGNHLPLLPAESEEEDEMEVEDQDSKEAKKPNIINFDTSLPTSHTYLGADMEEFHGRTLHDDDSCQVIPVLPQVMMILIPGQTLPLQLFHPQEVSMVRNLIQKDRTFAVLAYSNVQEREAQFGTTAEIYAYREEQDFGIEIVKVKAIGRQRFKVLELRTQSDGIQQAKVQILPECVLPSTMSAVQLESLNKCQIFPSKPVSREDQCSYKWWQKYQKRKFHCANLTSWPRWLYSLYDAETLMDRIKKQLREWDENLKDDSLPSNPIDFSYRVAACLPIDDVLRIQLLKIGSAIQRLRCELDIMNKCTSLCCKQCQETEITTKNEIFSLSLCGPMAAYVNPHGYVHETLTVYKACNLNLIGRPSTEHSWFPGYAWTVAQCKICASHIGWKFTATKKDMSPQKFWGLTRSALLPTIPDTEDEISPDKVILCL
Summary of the method: (§3)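 A549 cells carrying wild-type BRAF (DMEM, 10% FBS) were treated with DMSO or a 3-fold serial dilution of compound for 16 h. BRAF was read by immunoblotting: RIPA lysis, BCA protein assay, SDS-PAGE, anti-BRAF antibody with α-tubulin as loading control, ECL detection and densitometric quantitation.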

[9] = system: Protein cereblon/Serine/threonine-protein kinase B-raf (Homo sapiens), P15056+Q96SW2 [V600E]; assay: Protac activity at CRBN/BRAF V600E mutant kinase domain (unknown origin) expressed in human A375 cells assessed as induction of BRAF V600E mutant degradation at 1 to 1000 nM incubated for 16 hrs by immunoblotting; format: cell-based
Summary of the method: (§4)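 A375 lines stably expressing the BRAF-V600E or wild-type BRAF kinase domain were made by lentiviral transduction and kept in 1 µg/mL puromycin. They were treated with DMSO or a 3-fold serial dilution of compound for 16 h. Kinase-domain levels were read by immunoblotting of RIPA lysates with ECL and band quantitation.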

[10] = biological target: T2, Protein cereblon/Serine/threonine-protein kinase B-raf (Homo sapiens); assay: Protac activity at CRBN/BRAF kinase domain (unknown origin) expressed in human A375 cells assessed as induction of BRAF degradation at 1 to 1000 nM incubated for 16 hrs by immunoblotting; format: cell-based; summary of the method: as §4
A-375 [11] = assay: Inhibition of colony formation in human A375 cells at 40 to 1000 nM incubated for 7 days by crystal violet staining based assay; format: functional, cell-based
Summary of the method: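 A375 plated at 200 cells/well, dosed the following day with DMSO or compound. After seven days, cells fixed and stained with 0.5% crystal violet, and colonies counted. Data as mean ± SD; Student's t-test against corresponding control groups.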

[12] = system: Protein cereblon/Serine/threonine-protein kinase B-raf (Homo sapiens), P15056+Q96SW2 [V600E]; assay: Protac activity at CRBN/BRAF V600E mutant in human A375 cells assessed as induction of BRAF V600E mutant degradation at 500 nM incubated for 6 hrs after 1 hr pre-treatment with 10 uM pomalidomide by immunoblotting
[13] = system: Protein cereblon/Serine/threonine-protein kinase B-raf (Homo sapiens), P15056+Q96SW2 [V600E]; assay: Protac activity at CRBN/BRAF V600E mutant in human A375 cells assessed as induction of BRAF V600E mutant degradation at 500 nM incubated for 6 hrs after 1 hr pre-treatment with 20 uM proteasome inhibitor MG132 by immunoblotting
[14] = system: Protein cereblon/Serine/threonine-protein kinase B-raf (Homo sapiens), P15056+Q96SW2 [V600E]; assay: Protac activity at CRBN/BRAF V600E mutant in human A375 cells assessed as induction of BRAF V600E mutant degradation at 500 nM incubated for 6 hrs after 1 hr pre-treatment with 200 nM proteasome inhibitor bortezomib by immunoblotting
[15] = system: Protein cereblon/Serine/threonine-protein kinase B-raf (Homo sapiens), P15056+Q96SW2 [V600E]; assay: Protac activity at CRBN/BRAF V600E mutant in human A375 cells assessed as induction of BRAF V600E mutant degradation at 500 nM incubated for 6 hrs after 1 hr pre-treatment with 1 uM NEDD8-activating enzyme inhibitor […] by immunoblotting
[16] = system: Protein cereblon/Serine/threonine-protein kinase B-raf (Homo sapiens), P15056+Q96SW2 [V600E]; assay: Protac activity at CRBN/BRAF V600E mutant in human A375 cells assessed as reduction in BRAF V600E mutant-mediated ERK phosphorylation at 1 to 1000 nM incubated for 2 hrs by immunoblotting; format: cell-based
[17] = biological target: T2, Protein cereblon/Serine/threonine-protein kinase B-raf (Homo sapiens); assay: Protac activity at CRBN/BRAF in human A549 cells assessed as induction of BRAF degradation at 15 to 1000 nM incubated for 16 hrs by immunoblotting; format: cell-based; summary of the method: as §3

Sequence of Serine/threonine-protein kinase B-raf (Homo sapiens, UniProt P15056, V600E) (P15056 2-766 V600E limits assumed): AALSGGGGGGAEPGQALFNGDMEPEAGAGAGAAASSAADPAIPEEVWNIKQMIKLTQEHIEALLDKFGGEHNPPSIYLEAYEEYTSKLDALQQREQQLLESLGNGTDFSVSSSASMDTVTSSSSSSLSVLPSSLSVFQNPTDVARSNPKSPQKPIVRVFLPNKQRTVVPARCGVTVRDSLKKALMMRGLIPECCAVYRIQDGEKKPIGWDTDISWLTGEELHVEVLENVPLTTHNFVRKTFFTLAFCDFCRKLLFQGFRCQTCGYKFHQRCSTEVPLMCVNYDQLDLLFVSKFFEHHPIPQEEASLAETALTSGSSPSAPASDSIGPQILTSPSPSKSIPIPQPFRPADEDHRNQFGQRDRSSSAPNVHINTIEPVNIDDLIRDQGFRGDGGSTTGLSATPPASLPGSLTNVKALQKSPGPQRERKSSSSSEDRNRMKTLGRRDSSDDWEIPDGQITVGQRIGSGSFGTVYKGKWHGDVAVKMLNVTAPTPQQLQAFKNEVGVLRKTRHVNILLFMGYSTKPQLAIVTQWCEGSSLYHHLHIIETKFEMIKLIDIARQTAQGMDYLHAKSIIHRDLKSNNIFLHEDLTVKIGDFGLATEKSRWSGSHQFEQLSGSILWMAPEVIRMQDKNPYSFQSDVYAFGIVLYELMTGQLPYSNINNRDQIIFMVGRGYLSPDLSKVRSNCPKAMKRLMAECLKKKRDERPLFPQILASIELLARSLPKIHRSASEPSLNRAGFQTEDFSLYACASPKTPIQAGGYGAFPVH
T1 sequence (P15056 whole entry): as the sequence (P15056 whole entry V600E) above, with E600V counted along it

Compound	Kd [1]	Kd [2]	Activity [3]	IC50 (A-375 [4])	IC50 (HT-29)	Activity (HaCaT)	Activity (WI-38)	Activity (IMR-90)	Activity [7]	Activity [9]	Activity [10]	inhibition (A-375 [11])	Activity [12]	Activity [13]	Activity [14]	Activity [15]	further results
CCCS(=O)(=O)Nc1ccc(F)c(C(=O)c2c[nH]c3ncc(-c4ccc(CNC(=O)CCCCNc5ccc6c(c5)C(=O)N(C5CCC(=O)N(C)C5=O)C6=O)cc4)cc23)c1F (centres undefined)	7.3 nM	5.1 nM	inactive	492 nM	459 nM	Non-Toxic	Non-Toxic	Non-Toxic	–	–	–	–	–	–	–	–	–
CCCS(=O)(=O)Nc1ccc(F)c(-n2cc(-c3cncnc3)c3nc(N(C)C4CCN(C(=O)CCOCCOCCOCCNc5cccc6c5C(=O)N(C5CCC(=O)N(C)C5=O)C6=O)CC4)ccc32)c1F (centres undefined)	2.7 nM	2.6 nM	inactive	190 nM	348 nM	Non-Toxic	Non-Toxic	Non-Toxic	–	–	–	–	–	–	–	–	–
CCCS(=O)(=O)Nc1ccc(F)c(C(=O)c2c[nH]c3ncc(-c4ccc(Cl)cc4)cc23)c1F [VEMURAFENIB]	–	–	–	116 nM	164 nM	–	–	–	–	–	–	–	–	–	–	–	–
CCCS(=O)(=O)Nc1ccc(F)c(C(=O)c2c[nH]c3ncc(-c4ccc(CNC(=O)CCCCNc5ccc6c(c5)C(=O)N(C5CCC(=O)NC5=O)C6=O)cc4)cc23)c1F (centres undefined)	14.4 nM	9.5 nM	Dose-dependent effect	500 nM	124 nM	Non-Toxic	Non-Toxic	Non-Toxic	Dose-dependent effect	Active	inactive	Active	inactive	inactive	inactive	inactive	Ratio [5]: 4 to 5; Ratio [6]: 4 to 5; Activity [8]: inactive
CCCS(=O)(=O)Nc1ccc(F)c(-n2cc(-c3cncnc3)c3nc(N(C)C4CCN(CC)CC4)ccc32)c1F [XP-102]	0.33 nM	0.37 nM	–	6.3 nM	1.7 nM	–	–	–	–	–	–	–	–	–	–	–	–
CCCS(=O)(=O)Nc1ccc(F)c(-n2cc(-c3cncnc3)c3nc(N(C)C4CCN(C(=O)CCOCCOCCOCCNc5cccc6c5C(=O)N(C5CCC(=O)NC5=O)C6=O)CC4)ccc32)c1F (centres undefined)	2 nM	2.4 nM	Dose-dependent effect	46.5 nM	51 nM	Non-Toxic	Non-Toxic	Non-Toxic	Dose-dependent effect	Active	inactive	Active	inactive	inactive	inactive	inactive	Activity [16]: Active; Activity [17]: inactive

Reference: ChEMBL document CHEMBL4354871, “Discovery of Selective Small Molecule Degraders of BRAF-V600E” (J Med Chem, 2020)
